STEP block: inhibitors of human striatal-enriched phosphatase STEP. P54829. recombinant STEP, OMFP fluorogenic substrate, fluorescence. inhibition, % at 20 µM. 360,000 tested, 0.25% active. AID 588621;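 active means inhibition at 20 µM, scaled per plate between control wells, above about 37%, limit read from the data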;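 further: 0% = DMSO with enzyme and substrate and 100% = substrate only without enzyme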
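Also added – OMFP at 25 µM · Test system – STEP tyrosine phosphatase · Technique – FITC-channel fluorescence of OMFP product · Schedule – 20 min at room temperature, dark · Evaluation – control-normalized % inhibition with plate pattern correction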
LMPTP inh: blocks human LMPTP phosphatase; P24666; recombinant LMPTP-A, OMFP fluorogenic substrate, fluorescence intensity; inhibition, % at 20 µM; 360,000 tested, 0.22% active; AID 651560;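 active means compounds that cut the enzyme signal by at least half of the control window in the single-dose screen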;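 further: plate controls were DMSO wells with enzyme plus substrate for no effect and substrate without enzyme for full effect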
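test system = LMPTP-A | amount = 0.625 nM LMPTP-A final | reagent = fluorogenic phosphatase substrate OMFP at 400 µM final | incubation = 50 min at room temperature | benchmarks = no-enzyme low control, uninhibited high control | medium = Bis-Tris pH 6.0, DTT, detergent | signal = fluorescence intensity of OMFP turnover product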
Scp1 inh: inhibitors of human Scp-1 phosphatase; Q9GZU7; Recombinant Scp1, phosphopeptide, malachite green phosphate absorbance; inhibition, % at 20 µM; 340,000 tested, 0.88% active;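 active means inhibition above about 50% at 20 µM, limit read from the data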;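 further: plate controls were DMSO wells with enzyme for no effect and wells lacking enzyme for full effect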
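Material: truncated SCP-1 phosphatase (76-261aa) / Buffer or medium: 50 mM Tris acetate pH 5.5, 0.005% Tween-20, 10 mM MgCl2 / Compound dosing: one concentration, 20 µM, with 1.0% DMSO / Incubation: 45 min room-temperature reaction, 5 min colour, 30 min stabiliser / Detection: colorimetric free-phosphate detection, absorbance 630 nm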
SUMO1 PPI mod: alters human SUMO1 binding to SIM partners; SUMO1 binding to a labelled peptide, TR-FRET, 1 h; inhibition, % at 20 µM; 360,000 tested, 0.33% active; in the data active means inhibition above about 37%
DNMT1 inh: blocks human DNA methyltransferase DNMT1. P26358. DNMT1 molecular beacon, Hinp1I cleavage, fluorescence. inhibition (reported as % activation of signal), % at 10 µM. 360,000 tested, 0.83% active. AID 588458; in the data active means inhibition above about 50%
Target sequence (P26358 504-1616 limits assumed): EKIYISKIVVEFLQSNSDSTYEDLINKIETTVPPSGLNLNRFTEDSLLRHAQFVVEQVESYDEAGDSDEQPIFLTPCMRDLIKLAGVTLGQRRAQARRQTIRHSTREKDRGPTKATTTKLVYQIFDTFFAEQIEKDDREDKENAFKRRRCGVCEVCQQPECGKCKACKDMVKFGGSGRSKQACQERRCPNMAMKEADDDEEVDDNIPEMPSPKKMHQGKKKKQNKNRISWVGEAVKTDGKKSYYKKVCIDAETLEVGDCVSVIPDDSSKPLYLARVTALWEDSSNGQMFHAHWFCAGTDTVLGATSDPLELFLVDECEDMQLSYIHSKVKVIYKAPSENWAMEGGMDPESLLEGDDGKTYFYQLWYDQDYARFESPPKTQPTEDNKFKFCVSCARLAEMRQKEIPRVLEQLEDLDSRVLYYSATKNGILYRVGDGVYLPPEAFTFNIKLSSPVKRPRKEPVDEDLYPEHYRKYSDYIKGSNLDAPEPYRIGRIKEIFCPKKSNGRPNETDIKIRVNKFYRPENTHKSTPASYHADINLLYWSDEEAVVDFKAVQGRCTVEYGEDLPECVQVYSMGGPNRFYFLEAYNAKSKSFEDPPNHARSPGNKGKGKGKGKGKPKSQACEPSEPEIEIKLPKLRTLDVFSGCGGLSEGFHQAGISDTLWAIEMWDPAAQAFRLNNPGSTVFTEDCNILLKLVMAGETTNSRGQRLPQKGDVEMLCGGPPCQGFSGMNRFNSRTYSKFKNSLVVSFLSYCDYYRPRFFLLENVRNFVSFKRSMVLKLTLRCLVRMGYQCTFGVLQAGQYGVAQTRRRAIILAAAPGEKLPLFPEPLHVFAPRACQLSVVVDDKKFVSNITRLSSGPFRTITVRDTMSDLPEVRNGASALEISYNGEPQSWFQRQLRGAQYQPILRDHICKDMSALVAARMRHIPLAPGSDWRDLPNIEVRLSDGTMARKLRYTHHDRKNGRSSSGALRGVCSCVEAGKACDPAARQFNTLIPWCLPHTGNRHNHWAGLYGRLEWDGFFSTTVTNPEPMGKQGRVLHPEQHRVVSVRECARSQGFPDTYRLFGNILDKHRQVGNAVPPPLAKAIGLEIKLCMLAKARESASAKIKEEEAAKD
* hit, by the source's call; x = no result shown; ! = not confirmed by another sample. In the library only some 1.8% were active in any assay of this set; here they are far more common.

SMILES | STEP block | LMPTP inh | Scp1 inh | SUMO1 PPI mod | DNMT1 inh
CC1Oc2cc3c(-c4c(O)cc(O)c5c(O)c6c(cc45)OC(C)C(C)C6=O)c(O)cc(O)c3c(O)c2C(=O)C1C (centres undefined) | 5 | 13 | 10 | 43* | 60*
O=C(O)C1C(C(=O)O)C2(Cl)C(Cl)=C(Cl)C1(Cl)C2(Cl)Cl (centres undefined) | 10 | 65* | -15 | 22 | 28
Nc1c(C(=O)NC2CCCC2)c2nc3ccccc3nc2n1CC1CCCO1 (centres undefined) | 0 | 8 | 6 | 41* | 47
O=C(O)c1cccc2c1NC(C(=O)O)C1CC(Sc3ccccc3[N+](=O)[O-])C(Cl)C21 (centres undefined) | 98* | 79* | 56* | 88* | 104*
CN(C)c1ccc(/C=C/c2cc[n+](C)c3ccccc23)cc1 | 16 | 55*! | 12 | -44 | 9
Cc1ccc(N2C(=O)NC(=O)/C(=C\C=C\c3ccco3)C2=O)cc1C | 0 | 0 | 0 | 3 | 66*
Cc1ccccc1N1C(=O)NC(=O)/C(=C\c2ccc3c(c2)CCCN3Cc2ccccc2)C1=O | -6 | 3 | -5 | 3 | 15
C[n+]1c(-c2ccccc2)cc(CCCCc2cc(-c3ccccc3)[n+](C)c(-c3ccccc3)c2)cc1-c1ccccc1 | 4 | 50* | 47 | -30 | 21
CC(=O)c1ccc2c(c1)C1C(Cl)C(Sc3ccccc3[N+](=O)[O-])CC1C(C(=O)O)N2 (centres undefined) | 19 | 78* | 48 | 84* | 114*
COc1ccc(CCC(=O)N2CCC3(CC2)OCCO3)cc1 | 1 | -1 | -4 | 3 | 2
CC(=O)c1cccc(OCC(=O)N2CCN(CC(=O)Nc3cccc(F)c3)CC2)c1 | -3 | -1 | -1 | 0 | -2
Cc1ccc(OCCn2cccc2/C=C2/C(=O)NC(=O)N(Cc3ccco3)C2=O)cc1 | 4 | 3 | 4 | 17 | 61*
COc1cc(/C=C2\C(=O)NC(=O)N(c3ccccc3)C2=O)c([N+](=O)[O-])cc1OC | 2 | -1 | -10 | -15 | 2
COc1ccc(N2C(=O)/C(=C/c3cc(C)n(-c4ccc(C)cn4)c3C)C(=O)NC2=S)c(OC)c1 | -2 | 0 | -9 | 9 | 3
COc1ccc(-c2nc3ccccc3c(=O)n2-c2ccc(OC)cc2)cc1 | 4 | -1 | -7 | 5 | -1
COc1ccc(C=C2C(=O)NC(=S)NC2=O)cc1OC | 0 | -2 | 10 | -3 | 0
CN1CCN(c2ncnc3nc[nH]c23)CC1 | -1 | -2 | -8 | -1 | 0
O=C(O)CCC(=O)NCCC1=c2ccccc2=N/C1=C\c1c(O)n(Cc2ccc(F)cc2)c(=S)[nH]c1=O | -2 | 0 | 92* | 23 | 5
C[CH2][Hg][S]c1ccccc1C(=O)O | 2 | 2 | 101* | 10 | 26
CCCCCCC(=O)c1c(O)n(-c2ccc(OC)cc2)c(=O)[nH]c1=O (tested in a mixture with another compound) | 4 | 0 | -16 | 3 | 1
CC(C)COC(=O)c1ccccc1C(=O)OCC(C)C | 1 | 2 | -10 | 3 | -3
Cc1cc(/C=C2/C(=O)NC(=O)N(Cc3ccco3)C2=O)c(C)n1-c1ccccc1 | 1 | 3 | 7 | 15 | 55*
NC(=O)C1CCN(/C=C2\C(=O)NC(=O)N(Cc3ccco3)C2=O)CC1 | 22 | 9 | 69* | 14 | 52*
O=C1NC(=O)C(=Cc2ccco2)C(=O)N1 | 50* | 11 | 28 | 8 | 82*
COc1ccc(OC)c(N2C(=O)/C(=C/c3ccco3)C(=O)NC2=S)c1 | x | x | 89* | x | x
SMILES | STEP block | LMPTP inh | Scp1 inh | SUMO1 PPI mod | DNMT1 inh
CCC1(CCO)C(=O)NC(=S)NC1=O | -2 | -2 | 1 | -2 | -1
N#CC1=C(N)Oc2c(c(=O)sc3ccccc23)C1c1cccnc1 (centres undefined) | -2 | 0 | -12 | 6 | 2
CC[C@@H](O)C[C@H]1CCC[C@@]2(C[C@@H]3OC(=O)/C=C/[C@@](C)(O)[C@@H](O)[C@H](C)[C@@H](O)[C@H](OC4CCC(N(C)C)C(C)O4)[C@@H](O)[C@](C)(O)CCCCC/C=C/[C@@H]4CC(C)(C)O[C@@]4(O)C[C@H](O2)[C@H]3C)O1 (some centres undefined) | -2 | -1 | 2 | 4 | -8
CN(C)[C@@H]1C(=O)C(C(N)=O)=C(O)[C@@]2(O)C(=O)C3=C(O)c4c(O)cccc4[C@@](C)(O)[C@H]3[C@H](O)[C@@H]12 | 34 | 66* | 65* | 70* | 97*
COC(=O)C1=C(c2ccccc2OCc2ccccc2)C[C@@H]2CC[C@H]1N2C(=O)NCCOc1ccccc1 | -1 | 5 | -14 | 3 | 2
CCOC(=O)[C@]12Cc3c(cc(OC)c(OC)c3OC)[C@H]1N(C)C(=O)c1cc(OC)ccc12 | x | -1 | x | 8 | x
Cn1cc(C(O)CN2CCCCC2)c2ccccc21 (centres undefined) | 0 | 0 | 4 | 2 | 1
CN1CCN(c2ccc(/C=C3\C(=O)NC(=S)N(c4cccc(Br)c4)C3=O)o2)CC1 | -13 | 7 | -7 | -117 | -5
O=C1NC(=O)N(Cc2ccco2)C(=O)/C1=C/c1ccc(-c2cccc([N+](=O)[O-])c2)o1 | 39 | 42 | 82* | 38* | 98*
Cc1ccccc1-n1c(C)cc(/C=C2/C(=O)NC(=O)N(Cc3ccco3)C2=O)c1C | 3 | 2 | -3 | 1 | 30
Clc1ccc(C(c2ccc(Cl)cc2)n2cc[n+](CC(OCc3ccc(Cl)cc3Cl)c3ccc(Cl)cc3Cl)c2)cc1 (centres undefined) | 8 | 32 | -1 | 80* | -55
Cc1ccccc1NC(=NCCCN1CC1)Nc1ccccc1C | 8 | 21 | 15 | 34* | -100
COC(=O)C1(F)C(=O)NC(=O)NC1O (centres undefined) | x | -1 | x | 0 | x
O=C1NC(=O)N(Cc2ccco2)C(=O)/C1=C/C=C/c1ccco1 | 40* | 23 | 81* | 92* | 97*
N#CC(C#N)=NNc1ccc(S(N)(=O)=O)cc1 | 2 | 57* | 12 | 31 | 46
Cc1nn(CC(C)C)c(Cl)c1C(=O)O | -2 | -2 | -1 | 0 | 2
N#Cc1c(/N=C/c2c(O)n(Cc3ccco3)c(=O)[nH]c2=O)sc2c1CCCC2 | 7 | 3 | 43 | 5 | 67*
Cc1ccc(N2C(=O)NC(=O)/C(=C\c3cc(C)n(-c4cc(C(=O)O)cc(C(=O)O)c4)c3C)C2=O)cc1 | 5 | -1 | 51* | 12 | 41
COc1ccc(-n2c(-c3ccccc3F)nc3ccccc3c2=O)cc1 | 1 | -1 | x | -1 | 6
Cc1ccccc1NC(=O)c1cc(-c2ccccc2)n(CCCN2CCOCC2)c1C | 3 | -3 | -10 | 3 | 2
CCOC(=O)C1CCN(/C=C2/C(=O)NC(=O)N(Cc3ccco3)C2=O)CC1 | 6 | 2 | 66* | 11 | 29
O=C1NC(=O)N(Cc2ccco2)C(=O)/C1=C\c1cccn1CCOc1ccc(Cl)cc1 | -2 | 3 | -3 | 21 | 59*

Compound activity deposited in PubChem BioAssay by Sanford-Burnham Center for Chemical Genomics.
